Screening data (PubChem BioAssay)
An excerpt weighted towards active compounds, which were near 4.5% of everything screened.
M18AAP inhibitor – PfM18AAP enzyme inhibition | recombinant PfM18AAP, H-Glu-NHMec fluorogenic cleavage | inhibition, % at 7.35 µM | hit rate 1.2% among 290,000 | AID 1822;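 active = inhibition above the campaign mean inhibition over all tested compounds plus 3 SD, cut at about 28% in these data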
UPR CHOP act – apoptotic UPR (CHOP) activation. CHO-CHOP luciferase reporter, luminescence; percent of tunicamycin response over DMSO baseline. hit rate 0.34% among 330,000. activation, % at 10 µM;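 active = at 10 µM dose, activation of 40% or more, normalized to positive control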
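Assay system: CHO-CHOP cells, stable luciferase reporter of PERK-eIF2a-CHOP signalling / Buffer or medium: F12 plus 10% serum / Compound dosing: one dose, 10 µM in 0.5% DMSO / Times: 6 h compound treatment, 37 °C / Technique: luciferase luminescence / Read-out: % reporter activation, DMSO baseline versus tunicamycin full activation / Benchmarks: tunicamycin and DMSO controls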
NS3 helicase inh – blocks Hepatitis C virus NS3 helicase unwinding; inhibition, % at 10.9 µM; hit rate 0.56% among 290,000; NS3 helicase DNA unwinding, Cy5 molecular beacon fluorescence;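 active = inhibition above the mean of all tested compounds plus 3 SD, set per campaign, cut at about 35% in these data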
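assay system = NS3 helicase fragment of HCV | buffer or medium = MOPS pH 6.5, MgCl2, DTT, Tween20, BSA | timing = 60 min unwinding reaction at 25 °C after ATP addition | signal = Cy5 beacon fluorescence read at start and 1 h | read-out basis = % inhibition of unwinding | control set = low DMSO, high thioflavine S at 110 µM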
XBP1 UPR activ – activators of adaptive arm of unfolded protein response (XBP1) | hit rate 0.33% among 330,000 | activation, % at 20 µM | CHO-XBP1 luciferase reporter, IRE1-XBP1 UPR activation, luminescence; percent of tunicamycin response, DMSO as zero;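 active = versus positive control, 20 µM dose yields 30% or more activation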
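Assay system: CHO-XBP1 luciferase reporter cells; Schedule: 6 h treatment, 37 °C; Detection: glow luminescence from Steady-Glo reagent; Benchmarks: high control tunicamycin 10 µg/mL final, low control DMSO vehicle only.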
p97 inhibitor – human p97 ATPase inhibition. inhibition, % at 8 µM. recombinant p97 ATPase, Kinase-Glo ATP luminescence, 3 h. AID 1481. hit rate 0.42% among 220,000; in the data active = inhibition above about 15%
Target sequence (P55072 whole entry, looked up): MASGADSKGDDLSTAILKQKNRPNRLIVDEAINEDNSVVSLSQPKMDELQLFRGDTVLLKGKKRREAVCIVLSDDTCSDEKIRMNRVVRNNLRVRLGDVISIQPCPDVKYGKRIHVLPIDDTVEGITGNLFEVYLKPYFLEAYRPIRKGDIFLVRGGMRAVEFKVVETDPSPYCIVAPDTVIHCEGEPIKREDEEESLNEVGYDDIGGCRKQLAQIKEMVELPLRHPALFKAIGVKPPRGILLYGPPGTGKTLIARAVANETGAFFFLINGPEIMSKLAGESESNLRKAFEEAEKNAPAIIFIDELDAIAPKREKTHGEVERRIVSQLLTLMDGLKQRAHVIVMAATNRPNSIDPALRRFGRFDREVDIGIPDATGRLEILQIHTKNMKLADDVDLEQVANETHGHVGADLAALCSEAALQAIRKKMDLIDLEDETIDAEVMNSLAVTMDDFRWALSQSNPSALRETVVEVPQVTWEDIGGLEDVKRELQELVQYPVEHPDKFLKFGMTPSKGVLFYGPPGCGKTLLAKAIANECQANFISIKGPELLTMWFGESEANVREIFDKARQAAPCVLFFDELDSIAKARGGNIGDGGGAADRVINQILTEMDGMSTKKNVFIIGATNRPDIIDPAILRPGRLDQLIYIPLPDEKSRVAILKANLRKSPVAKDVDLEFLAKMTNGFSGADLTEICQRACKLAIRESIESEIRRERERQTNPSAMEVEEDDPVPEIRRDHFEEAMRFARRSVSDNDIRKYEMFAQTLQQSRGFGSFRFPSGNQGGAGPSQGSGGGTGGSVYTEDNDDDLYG
CHOP inh – blocks CHOP induction under ER stress; CHO-K1 CHOP-promoter luciferase, tunicamycin-induced, 15-18 h; inhibition, % at 10 µM; hit rate 3.8% among 220,000; AID 2732;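 active = compounds that reduced the stress-induced luciferase reporter signal by more than about 70% of percent inhibition, limit read from the data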
CHOP confirm – confirmation of CHOP induction inhibitors; shares compounds with CHOP inh; CHO-CHOP promoter luciferase reporter, tunicamycin-induced, luminescence; inhibition, % at 10 µM; hit rate 45% among 2,100;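 active = mean of three repeat readings of reporter signal inhibition above a set limit, cut at about 70% in these data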
Each line names hits and unclear results; the compound was inactive in the other large screens (follow-up assays come after a bar, where shown).

CCCCNC(=O)c1onc(CSc2ccccn2)c1C(=O)NCCCC	none (no result: M18AAP inhibitor, NS3 helicase inh, p97 inhibitor, CHOP inh)
O=C(COC(=O)c1cc[n+]([O-])cc1)Nc1cccc(F)c1	none (no result: M18AAP inhibitor, NS3 helicase inh, p97 inhibitor, CHOP inh)
CCCC(=O)OC1CCS(=O)(=O)c2sccc21 (centres undefined)	none
O=C(OCn1ncc(Cl)c(Cl)c1=O)c1cccc(C(F)(F)F)c1	CHOP inh 107 | CHOP confirm 120
N#Cc1c(Cl)c(Cl)c2nnc(-c3ccc(Br)cc3)n2c1Cl	CHOP inh 104 | CHOP confirm inactive
Cc1nn(CCC#N)c2nc(-c3ccccc3)cc(C(F)(F)F)c12	CHOP inh 106 | CHOP confirm 83
Cc1nc2c(-c3ccccc3)cnn2c(N)c1-c1ccccc1	none (no result: p97 inhibitor, CHOP inh)
CCCCCCn1c(-c2ccco2)nc2oc3cc(OC)ccc3c(=O)c2c1=O	CHOP inh 96.3 | CHOP confirm 106.6
CCOC(=O)c1ccc(-n2c(C)ccc2C)cc1	none
C=CCn1c(=O)[nH]c2cc(C(=O)N3CCN(c4cc(C)ccc4C)CC3)ccc2c1=O	CHOP inh 96.6 | CHOP confirm inactive
COc1ccc(CC(=O)Nc2cccc(/C(C)=N/NC(=O)C3(C)CC3(Br)Br)c2)cc1 (centres undefined)	none (no result: p97 inhibitor, CHOP inh)
CCCCS/C(N)=N/N=C/c1cc(C)ccc1O	M18AAP inhibitor 29, CHOP inh 102 | CHOP confirm inactive
CCCCN(C(=O)COC(=O)CSc1ccc([N+](=O)[O-])cc1)c1c(N)n(CCC)c(=O)[nH]c1=O	none (no result: M18AAP inhibitor, NS3 helicase inh, p97 inhibitor, CHOP inh)
CC1Cc2ccccc2N1C(=O)CN1CCC(C(N)=O)CC1 (centres undefined)	none
COC(=O)c1sc(-c2ccccc2)cc1NC(=O)c1ccc(OC)cc1	none
CC(C)CCNc1nnnc2c1sc1nc(N3CCOCC3)c3c(c12)CC(C)(C)SC3	none
O=C(Nc1ccccc1C(F)(F)F)c1cc(-c2cccc(O)c2)on1	CHOP inh 96.8 | CHOP confirm inactive
O=C(C(Cc1ccccc1)n1cccc1)N1CCCCC1 (centres undefined)	none
Cc1c(Cc2ccccc2)c(=O)oc2c(C)c(OCC(=O)Nc3ccc(C#N)cc3)ccc12	none
Cc1csc(NC(=O)CSc2nnc(NC(=O)COc3ccccc3)s2)n1	CHOP inh 101 | CHOP confirm inactive
CC(=O)Nc1ccc(NC(=O)C(C)OC(=O)CCCN2C(=O)c3cccc4cccc(c34)C2=O)cc1 (centres undefined)	none (no result: M18AAP inhibitor, NS3 helicase inh, p97 inhibitor, CHOP inh)
Cn1c(SCc2nc3ccccc3c(=O)[nH]2)nc2ccccc21	none
CCCCn1c(N2CCC(Cc3ccccc3)CC2)nc2c1c(=O)[nH]c(=O)n2C	CHOP inh 97.3 | CHOP confirm 102.7
CN(C)c1ccc(/C=C2\C(=N)N3C(=NC2=O)Sc2cc(S(C)(=O)=O)ccc23)cc1	XBP1 UPR activ 136, CHOP inh 104 | CHOP confirm inactive
Cc1nn(-c2ccccc2)c(OC(=O)c2cccs2)c1S(=O)(=O)c1ccccc1	CHOP inh 105.8 | CHOP confirm inactive
O=C(Nc1ccc(Cl)cc1)N1CCC(c2nc(-c3ccc(F)cc3)no2)CC1	CHOP inh 104.0 | CHOP confirm inactive
COc1ccc(-c2c3c(nc4sc5c(=O)[nH]c(C)nc5c24)CCC3)cc1	CHOP inh 113 | CHOP confirm inactive
CC(=O)N1N=C(c2cccs2)CC1c1cc2cc(C)ccc2nc1Cl (centres undefined)	CHOP inh 106 | CHOP confirm inactive
Cc1n[nH]c(C)c1S(=O)(=O)N(CC(=O)N1CCc2ccccc21)c1ccc(C(C)C)cc1	CHOP inh 96.2 | CHOP confirm inactive
CC1=CCC[C@@H]2[C@@](C)(CC/C(C)=C/C(=O)O)[C@H](C)CC[C@@]12C	CHOP inh 99 | CHOP confirm 112
COc1ccc(/C=N\NC(=O)COc2ccc(C(C)(C)C)cc2)cc1Cn1nc(C)cc1C	CHOP inh 109.7 | CHOP confirm 104.2
NC(N)=N/N=C/c1ccc(OCc2ccccc2Cl)cc1	CHOP inh 97.2 | CHOP confirm inactive
